Data: ChEMBL document CHEMBL2384965, “ABSOLUTE CONFIGURATION AND BIOLOGICAL PROPERTIES OF ENANTIOMERS OF CFTR INHIBITOR BPO-27” (ACS Med Chem Lett, 2013)
Values belong to the molecule of their own block, whether it stands above or below them. Active and inactive are the calls of the source. The rule behind the calls is not given here.

Experiments:
[1] = target: T1, Cystic fibrosis transmembrane conductance regulator (Homo sapiens, UniProt P13569); experiment: Inhibition of wild type human CFTR chloride conductance expressed in forskolin-stimulated rat FRT cells by short-circuit current analysis in presence of transepithelial chloride gradient; assay type: cell-based
Method in brief: (§1)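 FRT epithelial cells expressing human wild-type CFTR, basolateral membrane permeabilized with amphotericin B, transepithelial chloride gradient applied. CFTR chloride conductance activated with 10 μM forskolin; inhibition read as the reduction in short-circuit current.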

[2] = Drug metabolism in rat liver microsomes at 5 uM measured over 4 hrs by LC/MS analysis in presence of NADPH; assay type: ADME, Microsome; settings: read-out: Drug metabolism
[3] = system: Serum; experiment: Metabolic stability in mouse serum assessed as formation of (S)-BPO-27 at 5 mg measured at 4 hrs by hydrogen-deuterium exchange assay; assay type: ADME, cell-free
[4] = Half life in CD1 mouse at 10 mg/kg, ip administered as bolus dose; assay type: ADME, organism-based; parameters: dose 10 mg/kg, route intraperitoneal; settings: in vivo
Method in brief: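 Single bolus i.p. dose of 10 mg/kg in mice, given in 5% DMSO, 2.5% Tween-80 and 2.5% PEG400 in water. Blood sampled at set times; serum compound measured by LC/MS ion chromatograms (m/z 548 [M+H]+) against a calibration of known amounts spiked into blood (linear, sensitivity better than 500 nM). Mean ± S.E., n = 3; t1/2 from the decay of the parent compound.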

[5] = Drug uptake in CD1 mouse kidney at 10 mg/kg, ip administered as bolus dose measured at 4 hrs by LC-MS analysis; assay type: ADME, organism-based; parameters: dose 10 mg/kg, route intraperitoneal; settings: read-out: Drug uptake
Method in brief: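 Mice received a single bolus intraperitoneal dose of 10 mg/kg in 5% DMSO, 2.5% Tween-80 and 2.5% PEG400 in water. Kidney homogenate was taken at 4 h and the compound measured by LC/MS (3 mice).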

[6] = target: T1, Cystic fibrosis transmembrane conductance regulator; experiment: Inhibition of wild type human CFTR chloride conductance expressed in forskolin-stimulated rat FRT cells at 100 nM by short-circuit current analysis in presence of transepithelial chloride gradient; assay type: cell-based; method in brief: as §1
Target sequence in this assay (P13569 whole entry, looked up): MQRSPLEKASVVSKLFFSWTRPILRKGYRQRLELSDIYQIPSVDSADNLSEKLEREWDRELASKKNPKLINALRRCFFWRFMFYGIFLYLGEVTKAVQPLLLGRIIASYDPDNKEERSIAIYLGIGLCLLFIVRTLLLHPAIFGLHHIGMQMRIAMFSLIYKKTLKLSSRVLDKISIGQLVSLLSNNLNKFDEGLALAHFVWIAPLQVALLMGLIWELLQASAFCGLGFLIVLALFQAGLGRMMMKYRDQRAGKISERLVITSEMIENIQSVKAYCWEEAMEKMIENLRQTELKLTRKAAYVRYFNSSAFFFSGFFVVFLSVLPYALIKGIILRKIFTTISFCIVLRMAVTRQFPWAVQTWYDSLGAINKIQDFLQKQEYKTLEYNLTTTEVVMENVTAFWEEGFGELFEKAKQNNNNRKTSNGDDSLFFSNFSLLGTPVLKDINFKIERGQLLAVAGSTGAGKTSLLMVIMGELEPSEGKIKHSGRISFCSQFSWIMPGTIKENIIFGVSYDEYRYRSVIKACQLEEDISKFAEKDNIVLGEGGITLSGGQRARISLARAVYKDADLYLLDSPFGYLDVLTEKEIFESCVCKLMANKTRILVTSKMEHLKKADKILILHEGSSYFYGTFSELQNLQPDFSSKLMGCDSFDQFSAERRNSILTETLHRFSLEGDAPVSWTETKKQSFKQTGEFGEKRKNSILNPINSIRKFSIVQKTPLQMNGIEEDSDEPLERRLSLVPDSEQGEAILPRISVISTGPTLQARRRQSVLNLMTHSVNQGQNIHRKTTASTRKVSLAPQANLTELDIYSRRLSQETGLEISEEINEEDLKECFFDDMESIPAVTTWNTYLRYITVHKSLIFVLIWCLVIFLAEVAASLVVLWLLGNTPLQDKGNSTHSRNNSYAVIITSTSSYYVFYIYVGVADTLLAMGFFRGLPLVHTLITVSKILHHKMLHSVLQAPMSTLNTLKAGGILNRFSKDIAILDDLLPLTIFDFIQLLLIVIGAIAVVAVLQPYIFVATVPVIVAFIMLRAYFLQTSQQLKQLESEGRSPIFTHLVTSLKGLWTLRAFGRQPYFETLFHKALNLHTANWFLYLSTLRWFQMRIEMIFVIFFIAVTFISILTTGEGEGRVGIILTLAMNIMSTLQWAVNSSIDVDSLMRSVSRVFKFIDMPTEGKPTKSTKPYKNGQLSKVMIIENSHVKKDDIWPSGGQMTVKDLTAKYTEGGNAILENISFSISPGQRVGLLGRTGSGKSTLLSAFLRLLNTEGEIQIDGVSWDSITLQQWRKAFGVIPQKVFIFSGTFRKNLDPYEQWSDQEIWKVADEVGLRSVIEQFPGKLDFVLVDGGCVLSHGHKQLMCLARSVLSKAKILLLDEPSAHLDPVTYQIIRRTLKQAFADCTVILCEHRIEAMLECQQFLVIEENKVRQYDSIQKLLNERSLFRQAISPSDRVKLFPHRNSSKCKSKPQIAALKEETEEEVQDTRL

[7] = system: Serum; experiment: Metabolic stability in mouse serum at 5 mg after 4 hrs by hydrogen-deuterium exchange assay; assay type: ADME, cell-free

Structure (SMILES): CC(C)N.Cn1c(=O)c2c(-c3ccccc3)n3c(c2n(C)c1=O)[C@H](c1ccc(Br)o1)Oc1ccc(C(=O)O)cc1-3 [listing 1 of 2 here]
- IC50 [1]: 4 nM

Structure (SMILES): CCOC(=O)c1ccc2c(c1)-n1c(-c3ccccc3)c3c(=O)n(C)c(=O)n(C)c3c1[C@@H](c1ccc(Br)o1)O2
- inhibition [6]: inactive

Structure (SMILES): CC(C)N.Cn1c(=O)c2c(-c3ccccc3)n3c(c2n(C)c1=O)[C@@H](c1ccc(Br)o1)Oc1ccc(C(=O)O)cc1-3 [listing 1 of 2 here]
- Stability [7]: Stable

Structure (SMILES): CC(C)N.Cn1c(=O)c2c(-c3ccccc3)n3c(c2n(C)c1=O)[C@H](c1ccc(Br)o1)Oc1ccc(C(=O)O)cc1-3 [listing 2 of 2 here]
- inhibition [6]: Active
- inhibition [1]: Dose-dependent effect

Structure (SMILES): CC(C)N.Cn1c(=O)c2c(-c3ccccc3)n3c(c2n(C)c1=O)[C@@H](c1ccc(Br)o1)Oc1ccc(C(=O)O)cc1-3 [listing 2 of 2 here]
- inhibition [6]: inactive

Next, values leading:

- metabolised at 4 h, 5 µM [2]: < 5%
Structure (SMILES): Cn1c(=O)c2c(-c3ccccc3)n3c(c2n(C)c1=O)[C@@H](c1ccc(Br)o1)Oc1ccc(C(=O)O)cc1-3

- Stability [3]: Stable
- metabolised at 4 h, 5 µM [2]: < 5%
- half-life [4]: 1.6 h
- concentration at 4 h [5]: 600 nM
Structure (SMILES): Cn1c(=O)c2c(-c3ccccc3)n3c(c2n(C)c1=O)[C@H](c1ccc(Br)o1)Oc1ccc(C(=O)O)cc1-3
